From ChEMBL document CHEMBL3392957, “The discovery of 1,2,3,9b-tetrahydro-5H-imidazo[2,1-a]isoindol-5-ones as a new class of respiratory syncytial virus (RSV) fusion inhibitors. Part 1” (Bioorg Med Chem Lett, 2015)
Converted amounts (≈) assume the structure as drawn.

How the values were obtained:
[1] = system: Respiratory syncytial virus; experiment: Selectivity ratio of EC50 for Respiratory syncytial virus A Long harboring F protein D489 mutant infected in human Hep2 cells to EC50 for wild-type Respiratory syncytial virus A Long infected in human Hep2 cells; format: functional, HEp-2
In short: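 CPE assay: HEp2 cells (1.0 × 10⁴/well) infected at low moi with RSV A Long, either F-protein D489Y mutant or wild type, and added to serially diluted compound. Incubated 5 days at 37 °C, 5% CO₂. MTT (1 mg/ml) added for 2 h, then isopropanol, and absorbance read at 540 nm. EC50 by non-linear regression. Ratio is mutant EC50 over wild-type EC50.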

[2] = system: Respiratory syncytial virus; experiment: Antiviral activity against Respiratory syncytial virus B1 infected in human Hep2 cells assessed as inhibition of virus-induced cytopathicity after 5 days by MTT assay; format: functional, organism-based; conditions: B1, HEp-2, 120 h
In short: (§1)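 HEp2 cells (1.0 × 10⁴/well) infected at low moi (e.g. RSV A2 at moi 0.01) and added to serially diluted compound; 5 days at 37 °C, 5% CO₂. CPE read by MTT (1 mg/ml, 2 h, 37 °C), isopropanol, absorbance 540 nm; EC₅₀ by non-linear regression. SD given where n > 2.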

[3] = system: Respiratory syncytial virus; experiment: Antiviral activity against wild-type Respiratory syncytial virus A Long infected in human Hep2 cells assessed as inhibition of virus-induced cytopathicity after 5 days by MTT assay; format: functional, organism-based; conditions: HEp-2, 120 h; in short: as §1
[4] = Cytotoxicity against human Hep2 cells after 5 days by MTT assay; format: cell-based, HEp-2
In short: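 Uninfected HEp2 cells (1.0 × 10⁴/well) with serially diluted compound, 5 days at 37 °C in 5% CO₂; viability by MTT (1 mg/ml, 2 h), isopropanol, absorbance 540 nm; CC₅₀ by non-linear regression.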

[5] = Lipophilicity, log D of the compound in octanol saturated mobile phase at pH 7.4 by chromatographic method; format: physicochemical
In short: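 Effective logD determined chromatographically on a SUPELCOSIL LC-ABZ column with octanol-saturated mobile phase, pH 7.4.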

[6] = system: Respiratory syncytial virus; experiment: Selectivity ratio of EC50 for Respiratory syncytial virus A Long harboring F protein D489Y mutant infected in human Hep2 cells to EC50 for wild-type Respiratory syncytial virus A Long infected in human Hep2 cells
[7] = Kinetic solubility of the compound at pH 6.5 by nephelometry; format: physicochemical; conditions: buffer, read-out: Kinetic_solubility
In short: (§2)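 Kinetic solubility by nephelometry, at pH 2 and pH 6.5; reported as a range in μg/mL.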

[8] = system: Respiratory syncytial virus; experiment: Antiviral activity against Respiratory syncytial virus A2 infected in human Hep2 cells assessed as inhibition of virus-induced cytopathicity after 5 days by MTT assay relative to alpha-1-acid glycoprotein; format: functional, HEp-2
In short: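 RSV A2 CPE assay in HEp2 cells (moi 0.01, 5 days, 37 °C, MTT read-out at 540 nm) run with alpha-1-acid glycoprotein at 1.5 mg/mL; result expressed as fold shift in EC₅₀ versus the assay without AAG.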

[9] = Apparent volume of distribution in Sprague-Dawley rat at 1.4 mg/kg, iv; format: ADME, organism-based; design: dose 1.4 mg/kg, route intravenous; conditions: in vivo, read-out: Vz
[10] = Kinetic solubility of the compound at pH 2 by nephelometry; format: physicochemical; conditions: buffer, read-out: Kinetic_solubility; in short: as §2
[11] = Oral bioavailability in Sprague-Dawley rat at 22 mg/kg as suspension with hydroxypropylmethylcellulose; format: ADME, organism-based; conditions: in vivo
[12] = Plasma protein binding in rat; format: ADME, cell-free; conditions: read-out: PPB (converted)
[13] = system: Respiratory syncytial virus; experiment: Antiviral activity against Respiratory syncytial virus A2 infected in human Hep2 cells assessed as inhibition of virus-induced cytopathicity after 5 days by MTT assay; format: functional, organism-based; conditions: A2, HEp-2, 120 h; in short: as §1
[14] = Elimination half life in Sprague-Dawley rat at 22 mg/kg, po as suspension with hydroxypropylmethylcellulose; format: ADME, organism-based; design: dose 22 mg/kg, route oral; conditions: in vivo, read-out: beta t1/2 (converted)
[15] = Total clearance in Sprague-Dawley rat at 1.4 mg/kg, iv; format: ADME, organism-based; design: dose 1.4 mg/kg, route intravenous; conditions: in vivo
[16] = Cmax in Sprague-Dawley rat at 22 mg/kg, po as suspension with hydroxypropylmethylcellulose; format: ADME, organism-based; design: dose 22 mg/kg, route oral; conditions: in vivo
[17] = Elimination half life in Sprague-Dawley rat at 1.4 mg/kg, iv; format: ADME, organism-based; design: dose 1.4 mg/kg, route intravenous; conditions: in vivo, read-out: beta t1/2 (converted)
[18] = Elimination half life in Sprague-Dawley rat at 2.0 mg/kg, iv as solution in 5% glucose and 10% DMSO; conditions: in vivo, read-out: beta t1/2 (converted)
[19] = Total clearance in Sprague-Dawley rat at 2.0 mg/kg, iv as solution in 5% glucose and 10% DMSO; conditions: in vivo
[20] = Cmax in Sprague-Dawley rat at 20 mg/kg, po as suspension with carboxymethylcellulose; conditions: in vivo
[21] = Oral bioavailability in Sprague-Dawley rat at 19 mg/kg as suspension with carboxymethylcellulose; format: ADME, organism-based; conditions: in vivo, 20 mg/kg, in the assay text read “20 mg/kg” for “19 mg/kg”
In short: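 Male Sprague-Dawley rats, n = 2, given a single oral dose. Plasma pharmacokinetics were analysed for Cmax (µM), terminal half-life (hr) and oral bioavailability F (%). The oral bioavailability estimate draws on a separate intravenous arm, also with n = 2 rats.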

[22] = Apparent volume of distribution in Sprague-Dawley rat at 2.0 mg/kg, iv as solution in 5% glucose and 10% DMSO; conditions: in vivo, read-out: Vz
[23] = Elimination half life in Sprague-Dawley rat at 20 mg/kg, po as suspension with carboxymethylcellulose; conditions: in vivo, read-out: beta t1/2 (converted)

Structure (SMILES) | EC50 [2] [nM] | EC50 [3] [nM] | CC50 at 120 h [4] [nM] | chromatographic logD [5] | solubility kinetic [7] [µg/mL] | fold change (FC) [8] | solubility kinetic [10] [µg/mL] | EC50 [13] [nM] | other results
O=C(c1ccc(F)cc1)N1CCN2C(=O)c3ccccc3C12c1ccc(Cl)cc1 (racemic) | 750 | 260 | > 20000 | 4 | 6.3 (≈ 15.5 µM) | 39 | 6.3 (≈ 15.5 µM) | 280 | Ratio EC50 [1]: >76; Ratio EC50 [6]: >76; Vd [9]: 2.7 L/kg; bioavailability [11]: 15%; fraction unbound [12]: 0.02; half-life [14]: 17 h; clearance [15]: 2.1 mL/min/kg; Cmax [16]: 2 µM; half-life [17]: 16 h
O=C(c1ccc(F)cc1)N1CCN2C(=O)c3cc[n+]([O-])cc3C12c1ccc(Cl)cc1 (racemic) | 910 | 120 | > 47000 | 2.3 | 25 (≈ 59 µM) | <10 | 50 (≈ 118 µM) | 250 | half-life [18]: 6.5 h; clearance [19]: 2.4 mL/min/kg; Cmax [20]: 23 µM; bioavailability [21]: 89%; Vd [22]: 1.3 L/kg; half-life [23]: 5.6 h
